Most compounds without a hit are left out; they make up all but 6.4% or so of the library.
HUVEC inhibit – human endothelial cell proliferation inhibition; HUVEC proliferation, CellTiter-Glo luminescence, 72 h; hits give low values; hit rate 1.1% among 86,000; viability, % at 10 µM (by protocol);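 active means viability at or below 30%; inactive means viability above 30%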;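 further: 100% = median luminescence of DMSO-only cell control wells on each plate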
Jurkat viability – cytotoxic compounds reducing Jurkat cell viability. Jurkat E6.1 viability, ATP luminescence, 48 h. inhibition, % at 4 µM. hit rate 1.2% among 56,000;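 active means inhibition above the mean inhibition of all tested compounds plus 3 SD, cut at about 28% in these data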
Lung fibro prol – blocks proliferation of human lung fibroblasts. LL 47 human lung fibroblast viability, ATP luminescence; hits give low values. viability, % at 10 µM. hit rate 1.1% among 85,000. AID 719;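 active means viability at or below 50% in the single dose screen; inactive means viability above 50%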;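 further: compound exposure lasted 72 h before the ATP readout; 100% = median luminescence of untreated cell-only wells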
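Material: Human LL 47 lung fibroblast cells | Input: 1,150 cells/well | Buffer or medium: IMEM plus 15% FBS | Compound dosing: 0.1% DMSO in all compound wells | Times: Overnight cell rest, 72 h compound treatment at 37 °C | Signal: CellTiter-Glo luminescence measuring cellular ATP | Measure: % viability versus median cells-only luminescence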
H69AR inhibit – growth inhibitors of human H69AR lung tumor cells. hit rate 6% among 85,000. H69AR lung tumor viability, ATP luminescence, 72 h; hits give low values. viability, % at 10 µM. AID 598;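 active means viability at or below 40%; inactive means viability above 40%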;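 further: multidrug resistant small cell line overexpressing MRP-1 efflux transporter; 100% = mean luminescence of untreated control wells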
Starred values were filed as active, the others as inactive; nt = not tested or not shown.

SMILES	HUVEC inhibit	Jurkat viability	Lung fibro prol	H69AR inhibit
O=C(O)c1cc2c(s1)-c1ccccc1OC2	84.3	nt	93.4	98.6
O=c1c(C(c2ccccc2)c2c(O)sc3ccccc3c2=O)c(O)sc2ccccc12	66.7	nt	88.6	36.4*
COc1ccc(OC)c(NC(=O)CSc2ncnc3c2cnn3-c2ccccc2Cl)c1	88.1	nt	91.8	48.4
CN(C)c1ccc(-c2nc3ccccc3n2C)cc1	nt	16.1	nt	nt
O=C(CSc1n[nH]c(-c2ccccc2O)n1)N1CCCc2ccccc21	52.9	62.3*	99.9	25.1*
COc1ccc(Nc2nc(N3CCCCC3)nc3ccccc23)c(OC)c1	72.5	nt	76.6	9.0*
O=C(Nc1ccc(CN2CCOCC2)cc1)c1ccc(-c2cc(Cl)ccc2Cl)o1	40.5	nt	92.9	20.9*
O=C(N/N=C1\CCCc2ccccc21)c1ccc([N+](=O)[O-])cc1Cl	103.5	nt	106.0	76.4
O=C(NCc1ccco1)c1noc2c1CCCCC2	105.4	-4.2	100.2	91.0
CCOC(=O)c1ccc(NC(=O)CN2C(=O)C3C4C=CC(C4)C3C2=O)cc1 (configuration not stated)	93.8	nt	99.8	34.9*
CC(C)Cn1c(SCC(=O)N2CCN(S(=O)(=O)c3ccccc3)CC2)nc2ccccc21	82.0	10.8	95.4	31.5*
Cc1cccc(Nc2nc(-c3ccccn3)cs2)n1	60.3	3.3	68.9	3.9*
CCOCCCNC(=O)c1ccc(OC)cc1	92.2	-5.6	98.9	88.7
Cc1ccc2nsnc2c1S(=O)(=O)N(Cc1cc2cccc(C)c2[nH]c1=O)CC1CCCO1 (configuration not stated)	60.1	0.8	90.5	10.3*
CS(=O)(=O)Nc1ccccc1C(=O)c1ccccc1	109.5	-1.7	104.5	94.1
O=C(CSc1nnc(-c2cccs2)n1CC1CCCO1)c1cc2ccccc2o1 (configuration not stated)	95.8	10.4	103.0	79.5
NC(=O)CN1CCN(C(=O)Nc2ccccc2)CC1	100.8	-5.8	98.0	95.7
CC(=O)CCN1CCOCC1	95.8	nt	90.1	28.6*
Cc1cc(N2CCCCC2)nc2ccc(NC(=O)c3ccc(Br)o3)cc12	34.2	nt	92.9	44.4
O=C(O)CCC(=O)c1ccc2c(c1)OCCO2	97.4	0.0	95.0	103.2
COC(=O)C(NC(=O)c1ccco1)(Nc1ccc(Br)cn1)C(F)(F)F (configuration not stated)	85.5	nt	95.0	111.2
O=C(NCc1cccc(F)c1)c1noc2c1CCCC2	82.9	59.8*	77.8	39.8*
C=CCSC(=C(C#N)C#N)c1cc2c([nH]1)CCCC2	16.9*	nt	7.4*	1.3*
CCc1nc2sc3c(c2c(=O)n1NC(=O)CCl)CCCC3	81.5	nt	96.7	11.8*
Cn1cc(C(=O)c2ccc(Cl)cc2Cl)cc1C(=O)N/N=C(\N)COc1cccc(C(F)(F)F)c1	69.1	nt	77.4	27.0*
SMILES	HUVEC inhibit	Jurkat viability	Lung fibro prol	H69AR inhibit
O=C(CCN1CCN(CCC(=O)c2ccccc2)CC1)c1ccccc1	95.7	-0.3	92.7	1.2*
Oc1ccc(Cl)cc1-c1cc(-c2cccc(Br)c2)n[nH]1	44.0	nt	59.0	4.2*
COC(=O)COc1ccc(S(=O)(=O)NCC2CCCO2)cc1Cl (configuration not stated)	93.6	0.5	95.8	94.2
O=C1OC(C(=O)O)Cc2ccccc21 (configuration not stated)	100.6	nt	104.3	85.6
CC(=O)Nc1nnc(-c2ccc3c(c2)CCCC3)o1	99.7	0.0	94.9	75.7
O=C(Nc1nc(-c2cccs2)cs1)c1ccc(S(=O)(=O)N2CCCCC2)cc1	80.0	31.3	94.3	78.0
CC1=NN(S(=O)(=O)c2ccc(F)cc2)C(=O)c2ccccc2O1	90.6	nt	99.4	99.1
N#Cc1c(NCCN)nc(NCc2ccccc2)c2c1CCN(Cc1ccccc1)C2	18.1*	nt	82.6	47.4
CCCc1nc(SCC(=O)N2CCc3ccccc32)c2c(=O)n(C)c(=O)n(C)c2n1	96.7	-2.5	74.1	56.8
CCOC(=O)C1=C(C)Nc2nc(=S)[nH]n2C1c1ccc(Cl)cc1 (configuration not stated)	89.1	nt	90.8	89.3
O=C(NCc1ccc(Cl)cc1)c1noc2c1CCCC2	102.6	2.2	99.3	105.5
O=c1oc(-c2ccccc2F)nc2c1cnn2-c1ccccc1	5.9*	nt	82.0	54.0
O=C(Cc1sc(-c2ccccc2)nc1-c1ccccc1)Nc1ccc(Cl)cc1	49.9	nt	67.2	20.2*
N#Cc1c(NCCCO)nc(-c2ccccc2)c2c1CCCC2	80.2	nt	94.7	83.7
COCCNC(=O)c1cc2c(=O)n3cccc(C)c3nc2n1C	51.5	-2.3	73.3	26.9*
CCOC(=O)c1c(C)oc2c1c(C=NCC1CCCO1)c(O)c1ccccc12 (configuration not stated)	88.0	-1.4	98.1	25.9*
COc1cc(NC(=O)N[C@H](C(=O)O)C(C)C)cc(OC)c1	107.9	-0.9	99.3	98.6
COc1ccc(CCN2C(=O)c3[nH]nc(-c4ccccc4O)c3C2c2cccc(Cl)c2)cc1 (configuration not stated)	14.9*	nt	54.3	22.6*
CS(=O)(=O)N(Cc1ccccc1)c1ccc(C(=O)NCc2cccnc2)cc1	95.3	nt	96.0	80.5
C=CCOc1ccc(/C(O)=C2/C(=O)C(=O)N(CCCn3ccnc3)C2c2cccs2)cc1 (configuration not stated)	93.1	-6.5	nt	48.5
Oc1ccc(Cl)cc1-c1cc(-c2ccco2)[nH]n1	31.4	nt	91.8	44.3
COc1cccc(NC(=O)CCNC(=O)Cn2ccc3ccccc3c2=O)c1	100.3	nt	96.0	104.2
O=S1(=O)C=C(Sc2nnc(-c3ccccc3)o2)c2ccccc21	10.7*	101.4*	nt	0.3*
O=C(Nc1ccc2nc(-c3ccccn3)[nH]c2c1)C1CCCCC1	78.0	nt	99.4	26.1*
c1ccc(C2=Nn3c(nnc3-c3ccncc3)SC2)cc1	77.5	-15.2	106.1	80.8
SMILES	HUVEC inhibit	Jurkat viability	Lung fibro prol	H69AR inhibit
Cn1nnnc1SCC(=O)Nc1ccccc1N1CCCCC1	90.9	0.2	96.2	86.3
COc1ccc(C2CC(c3cccs3)=Nc3ccccc3S2)cc1 (configuration not stated)	77.1	nt	88.6	17.4*
CN(C)C(=O)CCN1CCOCC1	98.2	nt	99.3	95.5
c1ccc2c(c1)N1CCN=C1N2CCN1CCCCC1	91.6	-6.8	99.7	93.3
O=C(/C=C/Sc1ccccc1)c1ccccc1	45.5	nt	8.3*	2.2*
COc1ccc(OC)c(-n2c(N)c(C(=O)NCC3CCCO3)c3nc4ccccc4nc32)c1 (configuration not stated)	74.0	-7.4	96.3	49.4
CCCCn1c(SCC(=O)Nc2cc(NC(=O)c3ccco3)ccc2C)nc2ccccc2c1=O	31.4	-4.0	97.7	6.8*
Cc1cc(C)c(C)c(S(=O)(=O)NCc2ccc(C(=O)N3CCCCC3)cc2)c1C	95.0	nt	98.9	33.1*
COc1ccc(CN(Cc2cc3ccc(C)cc3[nH]c2=O)Cc2nnnn2C2CCCC2)cc1	67.4	-1.1	91.9	24.9*
CCCCNC(=O)CN1C(=O)NC2(CCCc3ccccc32)C1=O (configuration not stated)	104.4	nt	109.9	110.1
CCCNc1nc2c(c(=O)n(C)c(=O)n2C)n1CCC(C)C	102.0	33.0*	89.2	78.8
O=S1(=O)N=C(Oc2cccc3ccccc23)c2ccccc21	79.8	nt	108.3	25.4*
COC(=O)c1ccc(C)c(NS(=O)(=O)c2ccc(OC)cc2)c1	45.9	nt	55.8	36.6*

Assay outcomes (PubChem BioAssay)
